Reference: publication PMC8349895 (Bioorganic & medicinal chemistry letters, 2021)

Assays:
[1] = target: T1, hM1 (Homo sapiens, UniProt P11229); test: Calcium mobilization PAM assay in hM1-CHO cells with EC20 acetylcholine; assay type: cell-based; conditions: PAM mode
T1 sequence (P11229 1-460): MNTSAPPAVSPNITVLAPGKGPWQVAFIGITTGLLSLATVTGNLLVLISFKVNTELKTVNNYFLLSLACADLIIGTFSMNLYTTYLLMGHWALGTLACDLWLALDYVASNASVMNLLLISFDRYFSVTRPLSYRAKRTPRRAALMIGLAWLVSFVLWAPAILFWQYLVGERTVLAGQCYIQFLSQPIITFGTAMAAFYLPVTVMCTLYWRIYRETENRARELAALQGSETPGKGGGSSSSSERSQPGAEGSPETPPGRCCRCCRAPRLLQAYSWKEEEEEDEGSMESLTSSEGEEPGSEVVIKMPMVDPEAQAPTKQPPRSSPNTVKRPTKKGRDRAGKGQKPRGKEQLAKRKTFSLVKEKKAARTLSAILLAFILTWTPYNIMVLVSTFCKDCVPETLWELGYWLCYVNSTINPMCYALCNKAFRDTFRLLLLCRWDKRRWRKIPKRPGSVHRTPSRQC

[2] = target: T2, hM4 (Homo sapiens, UniProt P08173); test: Calcium mobilization PAM selectivity assay, hM4; assay type: cell-based
T2 sequence (P08173 1-479): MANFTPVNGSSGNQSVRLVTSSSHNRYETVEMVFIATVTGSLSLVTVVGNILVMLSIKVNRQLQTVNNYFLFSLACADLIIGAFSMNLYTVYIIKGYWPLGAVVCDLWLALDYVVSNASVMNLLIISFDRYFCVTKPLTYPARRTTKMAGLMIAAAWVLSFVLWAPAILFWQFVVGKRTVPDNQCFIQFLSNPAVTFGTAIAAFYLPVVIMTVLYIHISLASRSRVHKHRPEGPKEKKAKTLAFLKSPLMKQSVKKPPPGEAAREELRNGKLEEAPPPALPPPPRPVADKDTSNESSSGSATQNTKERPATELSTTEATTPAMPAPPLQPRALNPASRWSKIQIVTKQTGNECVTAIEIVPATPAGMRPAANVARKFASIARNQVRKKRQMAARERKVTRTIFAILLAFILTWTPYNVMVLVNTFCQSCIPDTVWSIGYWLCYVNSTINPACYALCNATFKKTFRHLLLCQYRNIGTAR

[3] = Predicted hepatic clearance, rat; assay type: in vitro ADME
[4] = target: T1, hM1; test: Calcium mobilization agonist mode in hM1-CHO cells, no exogenous ACh; assay type: cell-based; conditions: no exogenous acetylcholine
Method in brief: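 Calcium mobilization in CHO cells expressing human M1, run without added acetylcholine to measure direct agonist activity and derive agonist EC50. Values are means of one to three independent experiments, each run in triplicate.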

[5] = Predicted hepatic clearance, human; assay type: in vitro ADME

| hM1 activity (in words) [1] | EC50 [2] [µM] | rClhep [3] [mL/min/kg] | hM1 agonist activity [4] | hClhep [5] [mL/min/kg] | SMILES |
| --- | --- | --- | --- | --- | --- |
| inactive | – | – | – | – | Cn1cc2c(-c3cc(F)c(CN4Cc5ocnc5C4=O)c(F)c3)cccc2n1 [Compound 12b] |
| – | > 10 | 58.7 | devoid of any hM1 agonist activity | 18.6 | Cn1cc2c(-c3cc(F)c(CN4Cc5cnn(CC6CCCO6)c5C4=O)c(F)c3)cccc2n1 (stereo not drawn) [Compound 20a] |
| inactive | – | – | – | – | Cc1[nH]cc2c1C(=O)N(Cc1c(F)cc(-c3cccc4nn(C)cc34)cc1F)C2 [Compound 25a] |

Continued, molecule first:

| SMILES | hM1 activity (in words) [1] | EC50 [2] [µM] | rClhep [3] [mL/min/kg] | hM1 agonist activity [4] | hClhep [5] [mL/min/kg] |
| --- | --- | --- | --- | --- | --- |
| Cn1cc2c(-c3cc(F)c(CN4Cc5nc[nH]c5C4=O)c(F)c3)cccc2n1 [Compound 8a] | inactive | – | – | – | – |
| Cn1cc2cc(-c3ccc(CN4Cc5ncsc5C4=O)c(F)c3)ccc2n1 [Compound 8b] | – | > 10 | 43 | devoid of any hM1 agonist activity | 10.4 |
| Cn1cc2c(-c3cc(F)c(CN4Cc5ncoc5C4=O)c(F)c3)cccc2n1 [Compound 12a] | inactive | – | – | – | – |
